Assay outcomes deposited in PubChem BioAssay by several laboratories.
Rows were chosen to be rich in hits. Some 1.2% of all compounds tested hit in one or more screens of this group.
Runt-SMMHC FRET – inhibitors of human RUNX1 Runt domain binding to CBFb-SMMHC. Q01196+Q13951. Cerulean-Runt/Venus-CBFb-SMMHC FRET ratio 530/480, 1 h. inhibition, % at 20 µM. 0.74% of 220,000 active. AID 1434;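 active = mean inhibition across duplicate retests at 20 µM reaching about 50%, limit read from the data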;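 note: 0% = DMSO wells and 100% = wells with excess untagged CBFb-SMMHC; inhibitors lower the FRET ratio by blocking Runt binding to CBFb-SMMHC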
Target sequence (Q01196 whole entry, looked up, the tested form may be a part): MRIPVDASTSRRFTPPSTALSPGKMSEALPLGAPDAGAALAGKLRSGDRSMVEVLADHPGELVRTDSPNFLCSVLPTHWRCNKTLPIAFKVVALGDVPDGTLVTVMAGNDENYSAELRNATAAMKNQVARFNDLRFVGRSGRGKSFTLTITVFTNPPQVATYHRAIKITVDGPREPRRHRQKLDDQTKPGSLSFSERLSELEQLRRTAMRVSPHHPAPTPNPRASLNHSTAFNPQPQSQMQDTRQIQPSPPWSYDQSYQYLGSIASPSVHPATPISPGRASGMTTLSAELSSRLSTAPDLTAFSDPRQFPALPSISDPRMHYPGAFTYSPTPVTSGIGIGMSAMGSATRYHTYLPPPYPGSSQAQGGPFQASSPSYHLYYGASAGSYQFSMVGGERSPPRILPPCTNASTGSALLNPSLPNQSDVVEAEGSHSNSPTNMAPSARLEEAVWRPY
Target sequence (Q13951 whole entry, looked up, the tested form may be a part): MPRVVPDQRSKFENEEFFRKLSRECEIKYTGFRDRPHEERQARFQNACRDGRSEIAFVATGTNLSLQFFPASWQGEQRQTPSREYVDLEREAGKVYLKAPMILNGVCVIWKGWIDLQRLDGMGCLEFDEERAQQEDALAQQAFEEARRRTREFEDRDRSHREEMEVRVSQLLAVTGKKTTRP
CaV13 FRET inh – Disruptors of the CACNA1D IQ motif to Ca2+-dependent inactivation inhibitor domain association, primary screening, Förster resonance energy transfer in intact living …; HEK cells, CFP/YFP FRET ICDI-IQ, plate reader, 10 min; percent FRET-ratio fall versus neutral wells; 0.098% of 340,000 active; AID 743397; inhibition, % at 12.3 µM;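 active = mean replicate inhibition of at least 30% and at least 1% of replicates passing that level; inconclusive = only one of the two criteria is met; inactive = neither criterion is met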;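 note: 0% = median of the neutral control wells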
RanGTP-Imp inh – disruptors of Ran-importin-beta complex formation – biochemical, FRET, CFP-Ran, YFP-importin-beta, homogeneous, primary screen; cell-free CFP-Ran/YFP-importin-beta FRET ratio; AID 2216; 1.1% of 300,000 active; inhibition, % (no concentration beside the values);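 active = more than half of the replicate wells show a fall in the fluorescence ratio signal beyond about 16%, limit read from the data, passing the limit was not always enough; inconclusive = exactly half of the replicate wells pass the set limit; inactive = fewer than half of replicates pass the limit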;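 note: 0% = DMSO wells and 100% = Ran loaded with GDP instead of GTP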
Runt-CBFb FRET – blocks binding of human RUNX1 Runt domain to CBFb; Q01196+Q13951; Cerulean-Runt/Venus-CBFb FRET ratio 530/480, 1 h; inhibition, % at 20 µM; 0.46% of 220,000 active;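 active = inhibition over about 50% at 20 µM in the single-dose screen, limit read from the data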;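 note: 0% = DMSO wells and 100% = excess unlabeled CBFb competitor control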
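Assay system: Cerulean-tagged RUNX1 Runt domain (FRET donor) fusion protein / Amount: 100 nM each of Venus-CBFb and Cerulean-Runt domain / Medium: Tris buffer pH 7.5 with salts and BSA / Also added: Venus-CBFb 100 nM / Schedule: 1 h complex formation plus 1 h compound treatment, room temperature / Signal: FRET fluorescence / Read-out: loss of energy transfer signal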
* = called active by the depositor; ? = inconclusive; . = not tested or not shown; + = active, no number.

SMILES	Runt-SMMHC FRET	CaV13 FRET inh	RanGTP-Imp inh	Runt-CBFb FRET
CCOc1cc(/C=C\c2nc(O)c([N+](=O)[O-])c(=O)[nH]2)ccc1OC(C)C	.	-3	7	.
CC1(C)CC(=O)C=C(Nc2ccc(OCC(F)(F)C(F)F)cc2)C1	0	-5	30*	-2
O=C(O)c1ccc(N2N=C(c3ccccc3)CC2c2ccccc2)cc1 (centres undefined)	.	115*	5	.
COc1cccc2c1C(CO)N1C(C#N)C3CC(C(=O)O)C(C1C2)N3C (centres undefined)	3	.	.	3
COc1ccccc1C1CC(c2cccs2)=Nc2ccccc2S1 (centres undefined)	5	-3	4	33
Cn1c(=O)n(Cc2ccccc2)c2ccccc21	-2	-8	2	-1
Cc1cc(NCc2ccco2)nc2cc(O)ccc12	76*	-5	30*	32
N#C[C@@H]1[C@@H]2C(=O)N(c3ccc4c(c3)OCCO4)C(=O)[C@@H]2C2c3ccccc3C=CN21 (some centres undefined)	-59	.	19*	-17
CCNC(=O)c1cc2c(=O)n3cccc(C)c3nc2n(Cc2ccc(C)cc2)c1=N	41	55*	+	11
CC(C)(C)C(=O)Nc1nc2c(s1)CN(Cc1ccccc1)CC2	92*	?	99*	77*
COC(=O)c1c(N)n(CCCN2CCOCC2)c2nc3ccccc3nc12	130*	-3	21*	66*
O=C(/C=C/c1ccccc1)C1=C(O)C(=O)N(CCO)C1c1ccc2c(c1)OCO2 (centres undefined)	1	34*	0	1
N#Cc1ccc(/C=N/NC(=O)c2cccc(S(=O)(=O)N3CCOCC3)c2)cc1	-1	3	32*	1
CN(CC(=O)Nc1ccccc1C(F)(F)F)C(=O)CC1OC(=O)c2ccccc21 (centres undefined)	.	.	3	.
O=S(=O)(C(=CNc1ccccc1)S(=O)(=O)c1ccccc1)c1ccccc1	-4	-7	1	-2
O=c1oc2cc(O)ccc2c2oc3cc(O)ccc3c12	56*	-5	?	23
CCOc1cccc(NC(=O)/C(C#N)=C\c2cn(CC(=O)O)c3ccccc23)c1	.	-18	28*	.
N#CC1=C(N)C(C#N)(C#N)[C@H](c2ccncc2)[C@H]2CC3(CC=C12)OCCO3	-12	-11	-26	-8
CCOC(=O)C1=C(C)NC2=C(C(=O)C(C(=O)OCC)C(c3ccco3)C2)C1c1ccccn1 (centres undefined)	38	-3	32*	21
CCOCCCNC(=O)c1c(N)n(-c2ccc3c(c2)OCO3)c2nc3ccccc3nc12	40	7	133*	12
CCN1CCN(S(=O)(=O)c2ccc(C(=O)Nc3sc4c(c3C(N)=O)CCN(CC)C4)cc2)CC1	.	-6	58*	.
COc1ccccc1OCCn1c(C)c(C=O)c2ccccc21	.	-5	-2	.
Cc1nc2c([nH]1)C1(CCN(Cc3ccccc3)CC1)C(C#N)=C(N)O2	90*	.	.	17
CCc1ccc(/C=C2/Sc3ccccc3N(CC(=O)NCC3CCCO3)C2=O)cc1 (centres undefined)	.	-8	7	.
CC(C)Cc1ccc(/C=C/C(=O)N2CCOCC2)cc1	-1	-2	18*	-5
SMILES	Runt-SMMHC FRET	CaV13 FRET inh	RanGTP-Imp inh	Runt-CBFb FRET
CC(C)CC[n+]1ccn(-c2nc3ccccc3nc2[N-]S(=O)(=O)c2ccc(Cl)cc2)c1	26	-17	30*	11
O=C1OCCN1C(=O)[C@H]1[C@H](c2ccc(F)cc2)C(c2cccc(Cl)c2)=NN1c1ccccc1	.	-10	.	.
COC(=O)C1C2CC3c4[nH]c5cc(OC)ccc5c4CCN3CC2CC(OC(=O)CC(C)=O)C1OC (centres undefined)	.	-10	.	.
Cc1csc(NC(=O)c2cc(=O)[nH]c3ccc(S(=O)(=O)N4CCOCC4)cc23)n1	118*	9	5	80*
CCCCn1c(NC(=O)c2ccccc2Cl)c(C#N)c2nc3ccccc3nc21	60*	.	-5	84*
CCOc1ccc(CCNC(=O)COC(=O)c2cccnc2OCC)cc1OCC	0	-8	20*	1
CCc1ccc(-c2cc(C(F)(F)F)n3nc(C(=O)Nc4cnn(Cc5ccc(C)cc5)c4)cc3n2)s1	-4	.	39*	-50
CCOC(=O)c1cc2c(=O)n3ccccc3nc2n(C(C)C)c1=NC(=O)c1ccco1	86*	+	0	20
Cc1ccnc(NC(=O)c2ccc(Cl)c(NC(=O)CCc3ccccc3)c2)c1	-2	-5	24*	0
COc1ccc2cc(C(=O)NCc3ccco3)c(=O)oc2c1	77*	.	?	35
CCN(CC)C(=O)c1cc2c(=O)n3cccc(C)c3nc2n1C	2	.	-4	3
CCOC(=O)c1c(/N=C/N(C)C)sc(C)c1C	1	-7	-4	2
COC(=O)C1=C(C)N=C2SC(C#N)=C(N)N2C1c1ccc(OCc2ccccc2)cc1 (centres undefined)	11	.	25*	-20
Cc1cc(C(=O)N/N=C/c2c(CO)cnc(C)c2O)c2ccccc2n1	.	-3	6	.
N#CC(C(=O)NCc1ccccc1)c1nc2ccccc2nc1N1CCCC1 (centres undefined)	66*	.	35*	32
CCCCC(CC)Cn1c(N)c(C#N)c2nc3ccccc3nc21 (centres undefined)	101*	-5	49*	44
CS(=O)(=O)c1ccc(-c2csc(C(O)c3cccc(Cl)c3)n2)cc1 (centres undefined)	.	-3	.	.
O=C(CNC(=O)c1ccccc1)OCCCOC(=O)CNC(=O)c1ccccc1	.	-2	-2	.
O=c1c2ccccc2oc2ccc(NCCCN3CCOCC3)cc12	.	-19	-12	.
CCCC(=O)Nc1nn(CC(C)C)c2nc3cc(C)ccc3cc12	.	-3	28*	.
Cc1onc(-c2ccccc2)c1C(=O)Nc1nc(-c2ccccc2)cs1	-3	.	0	2
Cc1ccnc2nc(C(=O)Nc3nc(-c4ccccn4)cs3)nn12	1	-11	-5	2
COC(=O)C1=CNC=C(C(=O)OC)C1c1ccccc1Cl	146*	-4	.	72*
CCOC(=O)C(C)Sc1nc2c(c(-c3cccs3)c1C#N)CCC2 (centres undefined)	33	-4	109*	2
CCCN(CCC)CC(O)Cn1c2ccccc2c2ccccc21 (centres undefined)	0	-20	?	1
CC(=O)c1cc2c(cc1N/C(=N/S(=O)(=O)c1ccc(C)cc1)c1ccccc1)OCO2	-1	-5	23*	0
C=CCN(c1ccccc1OC)S(=O)(=O)c1cccc(C(=O)Nc2nnc(C3CC3)s2)c1	.	-4	.	.
O=S(=O)(c1ccc2c(c1)OCCO2)N1CCN(Cc2ccc3c(c2)OCO3)CC1	-2	-6	-2	1
Cc1sc(NC(=S)NC(=O)c2ccccc2)c(C#N)c1C	.	-8	0	.
O=c1c2ccccc2oc2cc(NCCCN3CCOCC3)ccc12	.	-5	46*	.
